Test results published in ChEMBL document CHEMBL4811272, “A new sulfated triterpene glycoside from the sea cucumber Colochirus quadrangularis, and evaluation of its antifungal, antitumor and immunomodulatory activities” (Bioorg Med Chem, 2021).
Activity calls are given as the source filed them. The calls are words filed in the database; no cut-off is given here.

Assays:
[1] = tested on: HCT-116; test: Cytotoxicity against human HCT-116 cells assessed as reduction in cell viability by sulforhodamine B assay; assay type: functional, cell-based
Method in brief: (§1)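 Cells were kept in RPMI-1640 with 10% FBS, 2 mM L-glutamine, 50 μM β-mercaptoethanol and penicillin/streptomycin, at 37 °C in 5% CO2. SRB assay used 100, 10, 1, 0.1 and 0.01 μM, each in triplicate. Percent inhibition was calculated against solvent control OD. IC50 came from Logit curve fitting and is the mean of three independent experiments.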

[2] = Cytotoxicity against human HO-8910 cells assessed as reduction in cell viability by sulforhodamine B assay; assay type: functional, cell-based; method in brief: as §1
[3] = tested on: HL-60; test: Cytotoxicity against human HL-60 cells assessed as reduction in cell viability by sulforhodamine B assay; assay type: functional, cell-based; method in brief: as §1
[4] = tested on: SPC-A4; test: Cytotoxicity against human SPC-A4 cells assessed as reduction in cell viability by sulforhodamine B assay; assay type: functional, cell-based; method in brief: as §1
[5] = tested on: Pyricularia oryzae; test: Antifungal activity against Pyricularia oryzae P-2B by measuring minimum morphological deformation concentration; assay type: functional; settings: read-out: MEC
[6] = tested on: HCT-116; test: Induction of apoptosis in human HCT-116 cells assessed as increase in necrotic cells measured upto 2 times of IC50 concentration by annexin V staining based flow cytometry analysis; assay type: functional, cell-based
Method in brief: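 HCT-116 cells treated with vehicle or three compound concentrations, collected, and stained with Annexin V-FITC and propidium iodide in the dark at 4 °C. Flow cytometry quadrants: Q4 live, Q3 early apoptotic, Q2 late apoptotic, Q1 necrotic. n = 3; ANOVA vs vehicle.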

[7] = tested on: CCRF S-180; test: Antitumor activity against mouse S-180 cells implanted in KM mouse assessed as tumor growth inhibition at 0.5 mg/kg, IG administered everyday for 7 days relative to control; assay type: functional; settings: CCRF S-180, po, 168 h, time 7 day, read-out: TGI
Method in brief: (§2)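 S-180 or H22 cells, about 2.5 × 10⁶ per mouse, injected s.c. in the right axilla of wild-type KM mice. Randomized after 24 h and dosed intragastrically for 7 days; sacrificed 24 h after the last dose. TGI = (W_C − W_T)/W_C × 100% from average tumor weight. n = 8; one-way ANOVA vs vehicle.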

[8] = tested on: H22; test: Antitumor activity against mouse H22 cells implanted in KM mouse assessed as tumor growth inhibition at 0.5 mg/kg, IG administered everyday for 7 days relative to control; assay type: functional; settings: H22, po, 168 h, time 7 day, read-out: TGI; method in brief: as §2
[9] = tested on: H22; test: Antitumor activity against mouse H22 cells implanted in KM mouse assessed as tumor growth inhibition at 50 mg/kg, IG administered everyday for 7 days relative to control; assay type: functional; settings: H22, po, 168 h, time 7 day, read-out: TGI; method in brief: as §2
[10] = tested on: Bel-7402; test: Antitumor activity against human Bel-7402 cells implanted in BALB/c-nu mouse assessed as tumor growth inhibition at 50 mg/kg, IG administered everyday for 7 days relative to control; assay type: functional; settings: Bel-7402, po, 168 h, time 7 day, read-out: TGI
[11] = tested on: Bel-7402; test: Antitumor activity against human Bel-7402 cells implanted in BALB/c-nu mouse assessed as tumor growth inhibition at 500 mg/kg, IG administered everyday for 7 days relative to control; assay type: functional; settings: Bel-7402, po, 168 h, time 7 day, read-out: TGI
[12] = tested on: HCT-116; test: Induction of apoptosis in human HCT-116 cells assessed as apoptosis associated morphological changes measured upto 2 times of IC50 concentration for 24 hrs by Hoechst staining method; assay type: functional, cell-based
Method in brief: (§3)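 HCT-116 cells treated with vehicle or three compound concentrations, then stained with Hoechst 33258. Nuclei examined by inverted fluorescence microscopy at ×400 in five random fields. Apoptotic cells expressed as % of cells counted. n = 3; ANOVA vs vehicle.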

[13] = tested on: HCT-116; test: Induction of apoptosis in human HCT-116 cells assessed as apoptotic nuclei cells measured upto 2 times of IC50 concentration for 24 hrs by Hoechst staining method; assay type: functional, cell-based; method in brief: as §3
[14] = tested on: Bel-7402; test: Antitumor activity against human Bel-7402 cells implanted in BALB/c-nu mouse assessed as T/C ratio at 5 mg/kg, IG administered everyday for 7 days relative to control; assay type: functional; settings: time 7 day
[15] = tested on: Bel-7402; test: Antitumor activity against human Bel-7402 cells implanted in BALB/c-nu mouse assessed as T/C ratio at 100 mg/kg, IG administered everyday for 7 days relative to control; assay type: functional; settings: time 7 day
[16] = tested on: Mus musculus; test: Immunomodulatory activity in cyclophosphamide-immunosuppressed KM mouse assessed as improved spleen index in at 50 to 500 mg/kg, IG once daily measured after 14 days; assay type: functional, organism-based; settings: dose 50-500 mg/kg, time 14.0 day
Method in brief: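 KM mice dosed intragastrically at 5, 50 or 500 mg/kg; vehicle 0.5% CMC-Na. After five doses, immunized i.p. with 0.2 mL 20% rabbit erythrocytes, and dosing continued for 8 days. CTX 30 mg/kg i.p. on days 2, 4 and 6 after immunization. 1 h after the last dose, spleen and thymus weighed; index in g/kg. n = 8.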

C=C(C)CCC[C@]1(C)OC(=O)[C@]23CC[C@@H]4C(=CCC5C(C)(C)[C@@H](O[C@@H]6OC[C@@H](OS(=O)(=O)[O-])[C@H](O)[C@H]6O[C@@H]6O[C@H](C)[C@@H](O[C@@H]7OC[C@@H](O)[C@H](O[C@@H]8O[C@H](CO)[C@@H](O)[C@H](OC)[C@H]8O)[C@H]7O)[C@H](O)[C@H]6O)CC[C@@]54C)[C@]2(C)C[C@H](OC(C)=O)[C@@H]31.[Na+] (stereo partly specified)
IC50 [1]: 1360 nM | IC50 [2]: 1940 nM | IC50 [3]: 600 nM | IC50 [4]: 1500 nM | minimal effective concentration [5]: ≤ 16 µg/mL | Activity [6]: Active | inhibition in vivo at 0.5 mg/kg [7]: 21.6% | inhibition in vivo at 0.5 mg/kg [8]: 22.1% | inhibition in vivo at 50 mg/kg [9]: 43.3% | inhibition in vivo at 50 mg/kg [10]: 58.2% | inhibition in vivo at 500 mg/kg [11]: 58.6% | Activity [12]: Active | Activity [13]: Active | T/C [14]: 45% | T/C [15]: 20% | Activity [16]: Active
